Measurements from ChEMBL document CHEMBL1137729, “Synthesis, evaluation and 3D QSAR analysis of novel estradiol-RGD octapeptide conjugates with oral anti-osteoporosis activity” (Eur J Med Chem, 2009).
Residues, ends and D or L forms follow the SMILES beside them. *: point of attachment. Succinyl(O17-estradiol) = C[C@]12CC[C@@H]3c4ccc(O)cc4CC[C@H]3[C@@H]1CC[C@@H]2OC(=O)CCC(=O)*; Acetyl(estradiol-3-yloxy) = C[C@]12CC[C@@H]3c4ccc(OCC(=O)*)cc4CC[C@H]3[C@@H]1CC[C@@H]2O

Assays:
Mus musculus [1] = assay: Toxicity in ovariectomized ICR mouse assessed as effect on tail bleeding time at 110.3 nmol/kg, po treated for 4 weeks measured after 30 mins of last treatment; format: organism-based; conditions: in vivo, 0.5 h
How it was run: (§1)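 OVX mice received 110.3 nmol/kg orally in 0.5% carboxymethylcellulose daily for 4 weeks. At 30 and 90 min after the last dose, a 2 mm tail cut was made with the mouse in a tube holder; blood was blotted every 30 s until bleeding stopped, and the time was recorded as bleeding time.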

Mus musculus [2] = assay: Toxicity in ovariectomized ICR mouse assessed as effect on uterine weight at 110.3 nmol/kg, po treated for 4 weeks measured after 1 day of last treatment; format: organism-based; conditions: in vivo, 24 h
How it was run: (§2)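 OVX mice dosed orally once daily with 110.3 nmol/kg in 0.5% carboxymethylcellulose for 4 weeks. The day after the last dose, mice were anesthetized with pentobarbital (40.0 mg/kg ip) and killed; uteri, lungs, livers and spleens were removed and weighed directly and their morphology noted.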

Mus musculus [3] = assay: Antiosteoporosis activity in ovariectomized ICR mouse assessed as mineral content in femur at 110.3 nmol/kg, po treated for 4 weeks measured after 1 day of last treatment; format: functional
How it was run: (§3)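 Female mice, ovariectomized (sham: laparotomy only); from day 5 post-surgery dosed orally once daily with 110.3 nmol/kg in 0.2 ml 0.5% carboxymethylcellulose for 4 weeks (vehicle to OVX/sham). Left femur taken the day after the last dose, cleaned of muscle, length measured, defatted in chloroform–methanol (2:1, 2×3 h), dried 120 °C 6 h and weighed, ashed 800 °C 8 h and weighed. Mineral content = ash/dry weight; femur ash dissolved in 6 N HCl, diluted, calcium by o-methylphenolphthalein complexone. n = 12.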

Mus musculus [4] = assay: Antiosteoporosis activity in ovariectomized ICR mouse assessed as weight of femur ash at 110.3 nmol/kg, po treated for 4 weeks measured after 1 day of last treatment; format: functional; how it was run: as §3
Mus musculus [5] = assay: Antiosteoporosis activity in ovariectomized ICR mouse assessed as calcium content in femur at 110.3 nmol/kg, po treated for 4 weeks measured after 1 day of last treatment by o-methyl-phenolphthalein; format: functional; how it was run: as §3
Mus musculus [6] = assay: Antiosteoporosis activity in ovariectomized ICR mouse assessed as phosphorous level in serum at 110.3 nmol/kg, po treated for 4 weeks measured after 1 day of last treatment by molybdenum blue method; format: functional
How it was run: (§4)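 Ovariectomized female mice dosed orally with 110.3 nmol/kg in 0.5% carboxymethylcellulose once daily for 4 weeks, starting day 5 after surgery. Blood taken from the orbit the day after the last dose, stood 30 min, centrifuged 3000g for 20 min, serum stored at −20 °C. Calcium read by o-methylphenolphthalein complexone; phosphorus by molybdenum blue.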

Mus musculus [7] = assay: Toxicity in ovariectomized ICR mouse assessed as kidney weight at 110.3 nmol/kg, po treated for 4 weeks measured after 1 day of last treatment; format: organism-based; conditions: in vivo, 24 h
Mus musculus [8] = assay: Antiosteoporosis activity in ovariectomized ICR mouse assessed as phosphorous content in femur at 110.3 nmol/kg, po treated for 4 weeks measured after 1 day of last treatment by molybdenum blue method; format: functional
Mus musculus [9] = assay: Toxicity in ovariectomized ICR mouse assessed as lung weight at 110.3 nmol/kg, po treated for 4 weeks measured after 1 day of last treatment; format: organism-based; conditions: in vivo, 24 h; how it was run: as §2
Mus musculus [10] = assay: Antiosteoporosis activity in ovariectomized ICR mouse assessed as weight of dry femur at 110.3 nmol/kg, po treated for 4 weeks measured after 1 day of last treatment; format: functional
How it was run: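 Left femur taken the day after the last dose, cleaned of muscle, length measured, defatted in chloroform–methanol (2:1, 2×3 h), dried 120 °C 6 h and weighed, ashed 800 °C 8 h and weighed. Mineral content = ash/dry weight; femur ash dissolved in 6 N HCl, diluted, calcium by o-methylphenolphthalein complexone. n = 12.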

Mus musculus [11] = assay: Antiosteoporosis activity in ovariectomized ICR mouse assessed as length of femur at 110.3 nmol/kg, po treated for 4 weeks measured after 1 day of last treatment; format: functional; how it was run: as §3
Mus musculus [12] = assay: Toxicity in ovariectomized ICR mouse assessed as spleen weight at 110.3 nmol/kg, po treated for 4 weeks measured after 1 day of last treatment; format: organism-based; conditions: in vivo, 24 h; how it was run: as §2
Mus musculus [13] = assay: Antiosteoporosis activity in ovariectomized ICR mouse assessed as calcium level in serum at 110.3 nmol/kg, po treated for 4 weeks measured after 1 day of last treatment by o-methyl-phenolphthalein method; format: functional; how it was run: as §4
Mus musculus [14] = assay: Toxicity in ovariectomized ICR mouse assessed as liver weight at 110.3 nmol/kg, po treated for 4 weeks measured after 1 day of last treatment; format: organism-based; conditions: in vivo, 24 h; how it was run: as §2
Mus musculus [15] = assay: Toxicity in ovariectomized ICR mouse assessed as effect on tail bleeding time at 110.3 nmol/kg, po treated for 4 weeks measured after 90 mins of last treatment; format: organism-based; conditions: in vivo, 1.5 h; how it was run: as §1

Row | SMILES | Time (Mus musculus [1]) [s] | Activity (Mus musculus [2]) [g] | Activity (Mus musculus [3]) [%] | Activity (Mus musculus [4]) [mg] | Activity (Mus musculus [5]) [%] | Activity (Mus musculus [6]) [mM] | Activity (Mus musculus [7]) [g] | Activity (Mus musculus [8]) [%] | Activity (Mus musculus [9]) [g] | Activity (Mus musculus [10]) [mg] | Activity (Mus musculus [11]) [cm] | Activity (Mus musculus [12]) [g] | Activity (Mus musculus [13]) [mM] | Activity (Mus musculus [14]) [g] | Time (Mus musculus [15]) [s]
1 | C[C@]12CC[C@@H]3c4ccc(OCC(=O)N[C@@H](CCCNC(=N)N)C(=O)NCC(=O)N[C@@H](CC(=O)O)C(=O)N[C@@H](Cc5ccccc5)C(=O)O)cc4CC[C@H]3[C@@H]1CC[C@@H]2O ({Acetyl(estradiol-3-yloxy)}-RGDF-OH) | 557 | 0.067 | 0.596 | 33.56 | 57.42 | 3.19 | 0.159 | 20.09 | 0.112 | 53.87 | 1.669 | 0.177 | 3.24 | 1.336 | 560
2 | C[C@]12CC[C@@H]3c4ccc(OCC(=O)N[C@@H](CCCNC(=N)N)C(=O)NCC(=O)N[C@@H](CC(=O)O)C(=O)N[C@@H](Cc5ccccc5)C(=O)N[C@@H](CCCNC(=N)N)C(=O)NCC(=O)N[C@@H](CC(=O)O)C(=O)N[C@@H](Cc5ccccc5)C(=O)O)cc4CC[C@H]3[C@@H]1CC[C@@H]2O ({Acetyl(estradiol-3-yloxy)}-RGDFRGDF-OH) | 592 | 0.061 | 0.623 | 36.74 | 63.92 | 3.01 | 0.169 | 21.33 | 0.119 | 56.96 | 1.641 | 0.131 | 3.05 | 1.439 | 585
3 | C[C@]12CC[C@@H]3c4ccc(OCC(=O)N[C@@H](CCCNC(=N)N)C(=O)NCC(=O)N[C@@H](CC(=O)O)C(=O)N[C@@H](CO)C(=O)O)cc4CC[C@H]3[C@@H]1CC[C@@H]2O ({Acetyl(estradiol-3-yloxy)}-RGDS-OH) | 582 | 0.064 | 0.605 | 34.08 | 58.76 | 2.98 | 0.193 | 20.24 | 0.128 | 53.89 | 1.646 | 0.142 | 3.23 | 1.492 | 577
4 | C[C@]12CC[C@@H]3c4ccc(OCC(=O)N[C@@H](CCCNC(=N)N)C(=O)NCC(=O)N[C@@H](CC(=O)O)C(=O)N[C@@H](CO)C(=O)N[C@@H](CCCNC(=N)N)C(=O)NCC(=O)N[C@@H](CC(=O)O)C(=O)N[C@@H](CO)C(=O)O)cc4CC[C@H]3[C@@H]1CC[C@@H]2O ({Acetyl(estradiol-3-yloxy)}-RGDSRGDS-OH) | 564 | 0.062 | 0.626 | 36.42 | 63.12 | 2.91 | 0.17 | 21.56 | 0.11 | 56.6 | 1.657 | 0.133 | 3.01 | 1.448 | 559
5 | CC(C)[C@H](NC(=O)[C@H](CC(=O)O)NC(=O)CNC(=O)[C@H](CCCNC(=N)N)NC(=O)COc1ccc2c(c1)CC[C@@H]1[C@@H]2CC[C@]2(C)[C@@H](O)CC[C@@H]12)C(=O)O ({Acetyl(estradiol-3-yloxy)}-RGDV-OH) | 569 | 0.064 | 0.611 | 33.99 | 57.84 | 2.99 | 0.167 | 20.24 | 0.109 | 53.97 | 1.67 | 0.133 | 3.22 | 1.4 | 577
6 | C[C@]12CC[C@@H]3c4ccc(O)cc4CC[C@H]3[C@@H]1CC[C@@H]2OC(=O)CCC(=O)N[C@@H](CCCNC(=N)N)C(=O)NCC(=O)N[C@@H](CC(=O)O)C(=O)N[C@@H](Cc1ccccc1)C(=O)O ({Succinyl(O17-estradiol)}-RGDF-OH) | 576 | 0.06 | 0.605 | 33.87 | 59.36 | 3.01 | 0.16 | 20.56 | 0.109 | 54 | 1.64 | 0.135 | 3.21 | 1.266 | 568
7 | C[C@]12CC[C@@H]3c4ccc(O)cc4CC[C@H]3[C@@H]1CC[C@@H]2OC(=O)CCC(=O)N[C@@H](CCCNC(=N)N)C(=O)NCC(=O)N[C@@H](CC(=O)O)C(=O)N[C@@H](CO)C(=O)O ({Succinyl(O17-estradiol)}-RGDS-OH) | 575 | 0.063 | 0.604 | 34.17 | 59.34 | 3.01 | 0.182 | 20.37 | 0.12 | 53.78 | 1.659 | 0.15 | 3.18 | 1.537 | 561
8 | C[C@]12CC[C@@H]3c4ccc(O)cc4CC[C@H]3[C@@H]1CC[C@@H]2O [ESTRADIOL] | 417 | 0.108 | 0.608 | 32.22 | 57.28 | 3.01 | 0.173 | 19.81 | 0.12 | – | 1.642 | 0.144 | 3.24 | 1.552 | 441
